In ChEMBL document CHEMBL1133216, “Synthesis and structure-activity relationships of novel fungal chitin synthase inhibitors” (Bioorg Med Chem Lett, 2000) one finds IC50 and T/C data, which are given here for 31 molecules.

Values after ≈ are worked out from the molar mass of the structure shown. Values joined by “and” are separate entries in the source; they are usually repeats but may differ in a detail not shown here. Equal entries are not always repeated. Where only a bound is given, the exact number is not on record here.

Test [1] concerns Candida albicans. The test is described as follows: In vitro antifungal activity against Candida albicans CY 1002. It counts as functional, organism-based.
In the next test the target is Chitin synthase 1 (Candida albicans, UniProt P23316). The test is described as follows: Inhibitory of Candida albicans chitin synthase 1.
Chain of Chitin synthase 1 (P23316 whole entry): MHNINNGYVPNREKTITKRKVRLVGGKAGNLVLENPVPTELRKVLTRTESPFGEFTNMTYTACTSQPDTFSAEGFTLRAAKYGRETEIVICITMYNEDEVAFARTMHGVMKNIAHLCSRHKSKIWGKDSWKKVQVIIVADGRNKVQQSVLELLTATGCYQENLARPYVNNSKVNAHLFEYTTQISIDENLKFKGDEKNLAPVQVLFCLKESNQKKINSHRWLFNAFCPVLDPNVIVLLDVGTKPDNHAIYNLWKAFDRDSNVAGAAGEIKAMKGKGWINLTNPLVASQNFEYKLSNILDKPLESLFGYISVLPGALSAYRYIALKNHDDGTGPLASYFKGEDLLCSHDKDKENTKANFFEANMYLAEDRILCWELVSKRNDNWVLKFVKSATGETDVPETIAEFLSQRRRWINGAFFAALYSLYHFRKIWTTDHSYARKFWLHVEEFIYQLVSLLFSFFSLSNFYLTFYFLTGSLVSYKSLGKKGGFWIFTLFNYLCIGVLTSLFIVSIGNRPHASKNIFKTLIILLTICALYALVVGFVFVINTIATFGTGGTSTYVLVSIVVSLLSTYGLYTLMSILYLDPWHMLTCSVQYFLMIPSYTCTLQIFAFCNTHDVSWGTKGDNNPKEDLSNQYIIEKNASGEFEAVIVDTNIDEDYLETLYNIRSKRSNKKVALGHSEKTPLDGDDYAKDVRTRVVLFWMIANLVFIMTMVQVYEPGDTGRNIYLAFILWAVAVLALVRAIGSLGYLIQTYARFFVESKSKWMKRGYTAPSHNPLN
For a further test, the system named is Aspergillus fumigatus. The test can be described thus: In vitro antifungal activity of compound was tested against Aspergillus fumigatus CF1003.
Test [2] has as its system Cryptococcus neoformans. The test is described as follows: In vitro antifungal activity of compound was tested against Cryptococcus neoformans CY 1057.
The test system of the next test is Candida parapsilosis. The test is described as follows: In vitro antifungal activity of compound was tested against Candida parapsilosis CY 1028. Conditions: Lodderomyces parapsilosis. It is filed as functional, organism-based.
The next test concerns Candida tropicalis. The test can be described thus: In vitro antifungal activity of compound was tested against Candida tropicalis CY 1038. It is filed as functional, organism-based.
Test [3] has as its system Candida albicans. The test can be described thus: In vitro antifungal activity against Candida albicans CY 3003. It is filed as functional, organism-based.
Test [4] has as its system Cryptococcus neoformans. The test can be described thus: In vitro antifungal activity of compound was tested against Cryptococcus neoformans CY 1059.
Another test deals with Nakaseomyces glabratus. The test can be described thus: In vitro antifungal activity against Candida glabrata CY 1014. It is filed as functional, organism-based.
In test [5] the test system is Mus musculus. The test can be described thus: In vivo antifungal activity was evaluated in target organ kidney assay (TOKA) in mice infected with Candida albicans CY 10025 X 10e5 cell after intravenous administration of compound at 5 mg/kg. It is filed as functional. Put shortly:
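Systemic candidiasis in mice, target organ kidney assay: infection with 5 × 10^5 cells/mouse, compound given iv at 0, 2 and 4 h post-infection in 5% DMSO-5% PEG300-30% HPCD. Kidney CFU counted; T/C = treated CFU/control CFU × 100.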

A further test relates to Pichia kudriavzevii. The test can be described thus: In vitro antifungal activity against Candida krusei CY 1191. It is filed as functional, organism-based.
The test system of test [6] is Candida albicans. The test is described as follows: In vitro antifungal activity against Candida albicans CY 1124. It counts as functional, organism-based.
The subject of test [7] is Candida albicans. The test can be described thus: In vitro antifungal activity against Candida albicans CY 1003. It counts as functional, organism-based.
Test [8] deals with Candida albicans. The test can be described thus: In vitro antifungal activity against Aspergillus fumigatus CF 1003. It counts as functional, organism-based.
The subject of test [9] is Mus musculus. The test is described as follows: In vivo antifungal activity was evaluated in target organ kidney assay (TOKA) in mice infected with Candida albicans CY 10025 X 10e5 cell after intravenous administration of compound at 1 mg/kg. It counts as functional. The essentials:
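Systemic candidiasis in mice, infected with C. albicans CY1002 at 5 × 10^5 cells/mouse. Dosed iv at 0, 2 and 4 h after infection: 5 mg/kg in 5% DMSO 5% PEG300-30% HPCD, comparator azole at 1 mg/kg. Kidney CFU counted; T/C = treated CFU/control CFU × 100.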

Test [10] has as its system Candida albicans. The test can be described thus: In vitro antifungal activity against […] CY 1057. It counts as functional, organism-based.

`CN(CC#CC#Cc1ccccc1)c1cccc2c1CCC(=O)N2`: the results for the IC50 with Candida albicans [1] and at Chitin synthase 1 were greater than 200 µg/mL and 13700 nM, respectively.
For `CCCCN(C/C=C/C#CC(C)(C)C)c1cccc2c1CCC(=O)N2`, the IC50 with Candida albicans [1] was greater than 200 µg/mL; at Chitin synthase 1 it was 0.35 nM.
The matching figures for `CN(CCCC#CC(C)(C)C)c1cccc2c1CCC(=O)N2`: greater than 200 µg/mL and 8.95 nM.
The matching figures for `CN(Cc1ccc(C#CC(C)(C)C)cc1)c1cccc2c1CCC(=O)N2`: greater than 200 µg/mL and 7.22 nM.
Regarding `CC(C)(C)C#C/C=C/CNc1cccc2nc(O)ccc12`, the IC50 in the test on Candida albicans [1] was 3.3 µg/mL (≈ 11.8 µM); at Chitin synthase 1 it was 71.3 nM and 70 nM.
For `CCCN(C/C=C/C#CC(C)(C)C)c1cccc2c1CCC(=O)N2`, the half-inhibitory concentration (IC50) in the test with Candida albicans [1] was greater than 200 µg/mL; against Chitin synthase 1, 0.68 nM.
Molecule `CC(C)(C)C#C/C=C/CNCc1ccc(O)nc1` yielded an IC50 at Chitin synthase 1 of 211000 nM.
Still for that read-out and setting: the same measure for `CC(C)(C)C#C/C=C/CNc1cccc2oc(=O)ccc12`: 12000 nM.
With `CC(C)(C)C#C/C=C/CNc1cccc2c1CCC(=O)N2`, the values for the IC50 in the test with Candida albicans [1] and against Chitin synthase 1 were greater than 200 µg/mL and 70.9 nM, respectively.
Taken in the same sequence, the figures for `CCC#CC#CCN(C)c1cccc2c1CCC(=O)N2` were 200 µg/mL (≈ 751 µM) and 7.88 nM.
For `COC(C)(C)C#CC#CCN(C)c1cccc2c1CCC(=O)N2`, the IC50 with Candida albicans [1] is 3.5 µg/mL (≈ 11.3 µM); against Chitin synthase 1, 1030 nM.
The matching figures for `CN(CC#CC#CC(C)(C)O)c1cccc2c1CCC(=O)N2`: greater than 200 µg/mL and 213 nM.
The matching figures for `CN(C/C=C/C#CC(C)(C)C)c1cccc2c1CCC(=O)N2`: 0.19 µg/mL (≈ 0.641 µM) and 2.77 nM.
As for `CCOP(=O)(OCC)OC1Cc2c(cccc2N(C)CC#CC#CC(C)(C)C)NC1=O` (stereo not drawn), the IC50 with Aspergillus fumigatus is 21 µg/mL (≈ 47 µM); with Candida albicans [1], 2.1 µg/mL (≈ 4.7 µM); in the test on Cryptococcus neoformans [2], 0.23 µg/mL (≈ 0.515 µM); against Chitin synthase 1 it was 0.76 nM.
Turning to `CN(CC#CC#CC(C)(C)C)c1cccc2c1CCC(=O)N2`, the 50% inhibitory concentration (IC50) was 0.5 µg/mL (≈ 1.7 µM) in the test on Candida parapsilosis; 43 µg/mL (≈ 146 µM) in the test on Aspergillus fumigatus; 0.07 µg/mL (≈ 0.238 µM) with Candida tropicalis; 0.07 µg/mL (≈ 0.238 µM) in the test on Candida albicans [1]; 0.09 µg/mL (≈ 0.306 µM) in the test with Candida albicans [3]; greater than 200 µg/mL in the test with Cryptococcus neoformans [4]. The IC50 in the test with Nakaseomyces glabratus was 0.47 µg/mL (≈ 1.6 µM); at Chitin synthase 1, 0.14 nM; in the test with Pichia kudriavzevii it was 0.31 µg/mL (≈ 1.05 µM); with Candida albicans [6] it was 0.17 µg/mL (≈ 0.577 µM); in the test on Candida albicans [7] it was 0.1 µg/mL (≈ 0.34 µM). Moreover, the T/C in the test with Mus musculus [5] is 34%.
Turning to `CC(C)[C@@H](N)C(=O)OC1Cc2c(cccc2N(C)CC#CC#CC(C)(C)C)NC1=O` (stereo partly drawn), the IC50 with Aspergillus fumigatus is 19 µg/mL (≈ 46.4 µM); with Candida albicans [1], 1.3 µg/mL (≈ 3.17 µM); in the test with Cryptococcus neoformans [2], 16 µg/mL (≈ 39.1 µM); at Chitin synthase 1, 14.9 nM. The molecule further had a T/C in the test with Mus musculus [5] of 15%.
As for `C[C@@H]([C@H](N)C(=O)N[C@H](C(=O)O)[C@H]1O[C@@H](n2ccc(=O)[nH]c2=O)[C@H](O)[C@@H]1O)[C@H](O)c1ccc(O)cn1` [NIKKOMYCIN], the IC50 was 13 µg/mL (≈ 26.2 µM) in the test with Candida parapsilosis; 11 µg/mL (≈ 22.2 µM) in the test on Aspergillus fumigatus; 73 µg/mL (≈ 147 µM) in the test on Candida tropicalis; 12 µg/mL (≈ 24.2 µM) in the test on Candida albicans [1]; 7 µg/mL (≈ 14.1 µM) with Candida albicans [3]; greater than 200 µg/mL with Cryptococcus neoformans [4]. The IC50 is greater than 200 µg/mL in the test on Nakaseomyces glabratus; 3200 nM against Chitin synthase 1; greater than 200 µg/mL in the test on Pichia kudriavzevii; 15 µg/mL (≈ 30.3 µM) in the test on Candida albicans [6]; 81 µg/mL (≈ 163 µM) in the test with Candida albicans [7].
Turning to `CN(CC#CC#CC(C)(C)C)c1cccc2c1CC(O)C(=O)N2` (stereo not drawn), the 50% inhibitory concentration (IC50) is 82 µg/mL (≈ 264 µM) in the test on Aspergillus fumigatus, 0.13 µg/mL (≈ 0.419 µM) in the test on Candida albicans [1], greater than 200 µg/mL in the test with Cryptococcus neoformans [2] and 3 nM on Chitin synthase 1. This molecule also displayed a T/C in the test with Mus musculus [5] of 39%.
In turn, `CC(=O)Nc1cccc(NC/C=C/C#CC(C)(C)C)c1` showed an IC50 on Chitin synthase 1 of 1000 nM.
As for `CC(C)(C)C#C/C=C/CN(c1cccc2c1CCC(=O)N2)S(C)(=O)=O`, the concentration for half-maximal inhibition (IC50) in the test on Candida albicans [1] is greater than 200 µg/mL; at Chitin synthase 1, 391 nM.
Molecule `Cn1c(=O)ccc2c(NC/C=C/C#CC(C)(C)C)cccc21` yielded an IC50 at Chitin synthase 1 of 16000 nM.
For the molecule `CC(C)(C)C#C/C=C/CN(Cc1ccccc1)c1cccc2c1CCC(=O)N2`, the IC50 in the test with Candida albicans [1] is greater than 200 µg/mL; on Chitin synthase 1 it was 54 nM.
`CC(C)(C)C#C/C=C/CNc1cccc2ncccc12` showed an IC50 against Chitin synthase 1 of 4500 nM.
For the molecule `CN(CC#CC#CC(C)(C)C)c1cccc2c1CC(N)C(=O)N2` (stereo not drawn), the IC50 with Aspergillus fumigatus was found to be 35 µg/mL (≈ 113 µM); in the test on Candida albicans [1] it was 20 µg/mL (≈ 64.6 µM); in the test on Cryptococcus neoformans [2] it was 15 µg/mL (≈ 48.5 µM); against Chitin synthase 1, 12.3 nM. Moreover, the T/C in the test on Mus musculus [5] stood at 23%.
For the molecule `OC(Cn1cncn1)(Cn1cncn1)c1ccc(F)cc1F` [FLUCONAZOLE], the results for the concentration for half-maximal inhibition (IC50) in the test on Candida albicans [8], with Candida albicans [1] and with Candida albicans [10] were 50 µg/mL (≈ 163 µM), 1.2 µg/mL (≈ 3.92 µM) and 3.4 µg/mL (≈ 11.1 µM), respectively. The molecule also came in with a T/C with Mus musculus [9] of 38%.
For the molecule `CC(C)N(C/C=C/C#CC(C)(C)C)c1cccc2c1CCC(=O)N2`, the 50% inhibitory concentration (IC50) in the test on Candida albicans [1] is greater than 200 µg/mL; on Chitin synthase 1, 1.23 nM.
The matching figures for `CN(C/C=C\C#CC(C)(C)C)c1cccc2c1CCC(=O)N2`: 95 µg/mL (≈ 320 µM) and 13.2 nM.
The matching figures for `CC(=O)N(C/C=C/C#CC(C)(C)C)c1cccc2c1CCC(=O)N2`: greater than 200 µg/mL and 775 nM.
Taken in the same sequence, the figures for `CCCCCN(C/C=C/C#CC(C)(C)C)c1cccc2c1CCC(=O)N2` were greater than 200 µg/mL and 1.1 nM.
Regarding `CCN(C/C=C/C#CC(C)(C)C)c1cccc2c1CCC(=O)N2`, the IC50 in the test with Candida albicans [1] is 0.27 µg/mL (≈ 0.87 µM); on Chitin synthase 1, 0.9 nM.
On Chitin synthase 1, `CC(C)(C)CCCCCNc1cccc2[nH]c(=O)ccc12` returned an IC50 greater than 350000 nM.

As a reminder, the IC50 is the concentration needed to halve the response being measured. The low end stands for greater potency, the high end for weaker potency. For orientation: T/C means the ratio of treated to control.
